Columns and labels:
[1] = Inhibition of pig liver endoplasmic reticulum alpha glucosidase-1 using 4-methylumbelliferyl-alpha-D-glucoside as substrate measured after 90 mins by fluorescence analysis; parameters: species or system Sus scrofa
[2] = system: Mus musculus; experiment: Prodrug activation in BALB/c mouse assessed as 3-(tert-butyl)-1-cyclohexyl-1-(6-((2R,3R,4R,5S)-3,4,5-trihydroxy-2-(hydroxymethyl)piperidin-1-yl)hexyl)urea half life at 100 mg/kg, po administered as single dose by LC-MS/MS analysis; type: organism-based; settings: in vivo
Summary of the method: (§1)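 Male BALB/c mice dosed with the prodrugs or the parent orally (25 or 100 mg/kg) or intravenously (5 mg/kg). The parent compound was quantified in plasma and PK parameters were derived from it. The first sampling point was 5 min post-dose, and prodrugs were tracked up to 4 h.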

[3] = Apparent permeability of the compound across apical side to basolateral side in human Caco2 cells assessed as drug recovery at 5 uM measured after 2 hrs by LC-MS/MS analysis; type: ADME, cell-based; settings: Caco-2, read-out: Drug recovery
[4] = system: Mus musculus; experiment: Prodrug activation in BALB/c mouse assessed as 3-(tert-butyl)-1-cyclohexyl-1-(6-((2R,3R,4R,5S)-3,4,5-trihydroxy-2-(hydroxymethyl)piperidin-1-yl)hexyl)urea Tmax at 100 mg/kg, po administered as single dose by LC-MS/MS analysis; type: organism-based; settings: in vivo; summary of the method: as §1
[5] = system: Mus musculus; experiment: Prodrug activation in po dosed BALB/c mouse assessed as 3-(tert-butyl)-1-cyclohexyl-1-(6-((2R,3R,4R,5S)-3,4,5-trihydroxy-2-(hydroxymethyl)piperidin-1-yl)hexyl)urea formation measured up to 4 hrs by LC-MS/MS analysis; type: organism-based; settings: in vivo; summary of the method: as §1
[6] = Prodrug activation in simulated gastric fluid assessed as 3-(tert-butyl)-1-cyclohexyl-1-(6-((2R,3R,4R,5S)-3,4,5-trihydroxy-2-(hydroxymethyl)piperidin-1-yl)hexyl)urea formation at 5 uM measured after 4 hrs by LC-MS/MS analysis
Summary of the method: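 Chemical stability assessed by incubation in simulated gastric fluid and simulated intestinal fluid; percent of compound remaining was measured.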

[7] = system: Mus musculus; experiment: Prodrug activation in BALB/c mouse assessed as 3-(tert-butyl)-1-cyclohexyl-1-(6-((2R,3R,4R,5S)-3,4,5-trihydroxy-2-(hydroxymethyl)piperidin-1-yl)hexyl)urea half life at 5 mg/kg, iv as bolus administration by LC-MS/MS analysis; type: organism-based; settings: in vivo; summary of the method: as §1
[8] = Half life in pooled mouse liver microsomes at 200 uM by LC-MS/MS analysis; type: ADME, microsome; settings: liver microsomes
Summary of the method: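 Prodrugs or parent incubated in pooled human or mouse liver microsomes for up to 60 min, with or without cofactor. Percent remaining and percent conversion to the parent were measured.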

[9] = system: Mus musculus; experiment: Prodrug activation in po dosed BALB/c mouse assessed as 3-(tert-butyl)-1-cyclohexyl-1-(6-((2R,3R,4R,5S)-3,4,5-trihydroxy-2-(hydroxymethyl)piperidin-1-yl)hexyl)urea formation measured after 5 mins by LC-MS/MS analysis; type: organism-based; settings: in vivo; summary of the method: as §1
[10] = system: Mus musculus; experiment: Prodrug activation in BALB/c mouse assessed as 3-(tert-butyl)-1-cyclohexyl-1-(6-((2R,3R,4R,5S)-3,4,5-trihydroxy-2-(hydroxymethyl)piperidin-1-yl)hexyl)urea formation at 100 mg/kg, po administered as single dose measured after 3 hrs by LC-MS/MS analysis; type: organism-based; settings: in vivo; summary of the method: as §1

SMILES	IC50 [1]	t1/2 [2]	recovery at 2 h, 5 µM [3]	Tmax [4]	Drug metabolism [5]	Drug metabolism [6]	t1/2 [7]	half-life at 200 µM [8]	Drug metabolism [9]	Drug metabolism [10]
CC(C)C(=O)OC[C@@H]1[C@@H](OC(=O)C(C)C)[C@H](OC(=O)C(C)C)[C@@H](OC(=O)C(C)C)CN1CCCCCCN(C(=O)NC(C)(C)C)C1CCCCC1	> 80 µM	70.8 min	< 60%	30 min	Metabolite_Notdetected	0%	75 min	14 min	–	–
CCCC(=O)OC[C@@H]1[C@@H](OC(=O)CCC)[C@H](OC(=O)CCC)[C@@H](OC(=O)CCC)CN1CCCCCCN(C(=O)NC(C)(C)C)C1CCCCC1	> 80 µM	137 min	< 60%	30 min	–	0%	50.4 min	20 min	Metabolite_Detected	> 1 µM
CC(=O)OC[C@@H]1[C@@H](OC(C)=O)[C@H](OC(C)=O)[C@@H](OC(C)=O)CN1CCCCCCN(C(=O)NC(C)(C)C)C1CCCCC1	> 80 µM	43.2 min	9%	15 min	–	0%	66.6 min	2 min	Metabolite_Detected	–

Reference: ChEMBL document CHEMBL4041548, “Ester Prodrugs of IHVR-19029 with Enhanced Oral Exposure and Prevention of Gastrointestinal Glucosidase Interaction” (ACS Med Chem Lett, 2017)
